Reference: ChEMBL document CHEMBL4622889, “Antineurodegenerative Labdane Diterpenoid Glycosides from the Twigs of Pinus koraiensis” (J Nat Prod, 2020)

Assays:
[1] = Cytotoxicity against rat C6 cells assessed as cell viability at 20 uM by MTT assay relative to control; type: cell-based; details: read-out: Activity
In short: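 C6 cells exposed to 20 μM of each compound; viability read by MTT and expressed as percent. Means ± SD of three independent experiments.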

C6 = experiment: Neuroprotective activity in rat C6 cells assessed as NGF secretion at 20 uM incubated for 24 hrs by ELISA relative to control; type: functional
In short: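 Compounds applied to C6 glioma cells at 20 μM for 24 h; NGF released into the conditioned medium quantified by ELISA and given as percent of untreated control (100%). 6-Shogaol served as positive control. Means ± SD of three independent experiments.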

[2] = Cytotoxicity against mouse BV2 cells assessed as cell viability at 20 uM by MTT assay relative to control; type: cell-based, BV-2; details: read-out: Activity
In short: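 BV2 cells treated with 20 μM of each compound; viability determined by MTT and expressed as percent. Means ± SD of three independent experiments.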

BV-2 = experiment: Antineuroinflammatory activity against mouse BV2 cells assessed as inhibition of LPS-induced NO production incubated for 24 hrs by Griess assay; type: functional, cell-based; details: BV-2, 24 h
In short: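 BV2 microglia activated with LPS; NO production measured across compound concentrations, IC50 taken as the concentration (μM) giving 50% inhibition of NO production. Means ± SD of three independent experiments.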

SMILES	viability at 20 µM [1]	Activity (C6)	viability at 20 µM [2]	IC50 (BV-2)
C=C1C[C@H](O)[C@@H]2[C@](C)(CCC[C@]2(C)C(=O)O[C@@H]2O[C@H](CO)[C@@H](O)[C@H](O)[C@H]2O)[C@H]1CCC1=CCOC1=O	101%	128.7%	99.7%	35.7 µM
C[C@]12CCC[C@](C)(C(=O)O[C@@H]3O[C@H](CO)[C@@H](O)[C@H](O)[C@H]3O)[C@@H]1CC=C(CO)[C@@H]2CCC1=CCOC1=O	102%	119.4%	87.7%	93.2 µM
C[C@]12CCC[C@](C)(C(=O)O[C@@H]3O[C@H](CO)[C@@H](O)[C@H](O)[C@H]3O)[C@@H]1CC[C@](C)(O)[C@@H]2CCC1=CCOC1=O	94.2%	106.1%	89.6%	49.2 µM
C=C1CC[C@@H]2[C@](C)(CC[C@H](O)[C@]2(C)C(=O)O[C@@H]2O[C@H](CO)[C@@H](O)[C@H](O)[C@H]2O)[C@H]1CCC1=CCOC1=O	98.3%	134.7%	91.3%	68.8 µM
C=C1CC[C@@H]2[C@](C)(CCC[C@]2(C)C(=O)O[C@@H]2O[C@H](CO)[C@@H](O)[C@H](O)[C@H]2O)[C@H]1CC/C(=C\CO)CO	104%	162.3%	135%	65.4 µM
C=C1CC[C@@H]2[C@](C)(CC[C@@H](O)[C@]2(C)C(=O)O[C@@H]2O[C@H](CO)[C@@H](O)[C@H](O)[C@H]2O)[C@H]1CCC1=CCOC1=O	92.8%	106.6%	77.5%	24.1 µM
C=C1CC[C@@H]2[C@](C)(CCC[C@]2(C)C(=O)O[C@@H]2O[C@H](CO)[C@@H](O)[C@H](O)[C@H]2O)[C@H]1CCC1=CCOC1=O	101%	142.4%	92.1%	65.8 µM
C=C1CC[C@@H]2[C@](C)(CCC[C@]2(C)C(=O)O[C@@H]2O[C@H](CO)[C@@H](O)[C@H](O)[C@H]2O)[C@H]1CCC1=CC(=O)OC1	105%	162.7%	107%	54.1 µM
CNC(=N)NCCC[C@H](N)C(=O)O [TILARGININE]			99.2%	28.8 µM
C=C1CC[C@@H]2[C@](C)(CCC[C@]2(O)C(=O)O[C@@H]2O[C@H](CO)[C@@H](O)[C@H](O)[C@H]2O)[C@H]1CCC1=CCOC1=O	76%	98.6%	80.7%	51.6 µM
C[C@]12CCC[C@](C)(C(=O)O[C@@H]3O[C@H](CO)[C@@H](O)[C@H](O)[C@H]3O)[C@@H]1CC[C@@](C)(O)[C@@H]2CCC1=CCOC1=O	111%	84.5%	70.4%	402 µM
C=C1CC[C@@H]2[C@](C)(CCC[C@]2(C)C(=O)O[C@@H]2O[C@H](CO)[C@@H](O)[C@H](O)[C@H]2O)[C@H]1CC/C(=C/CO)CO	86.5%	105.4%	133%	152 µM
